Key:
[1] = target: T1, Amyloid-beta precursor protein (Homo sapiens, UniProt P05067); assay: Inhibition of amyloid beta 40 peptide (unknown origin) aggregation incubated for 2 hr by ThT fluorescence based spectrofluorimetric analysis
Summary of the method: (§1)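 Aβ40 peptide aggregation enhanced with 2% HFIP; thioflavin T fluorescence read-out; run in triplicate.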

[2] = Cytotoxicity against green monkey Vero 76 cells incubated for 48 to 96 hrs by crystal violet staining assay; format: toxicity, cell-based; settings: green monkey (Chlorocebus sabaeus)
[3] = target: T2, Microtubule-associated protein tau (Homo sapiens, UniProt P10636); assay: Inhibition of tau (unknown origin) aggregation expressed in Escherichia coli BL21 (DE3)
Summary of the method: (§2)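 E. coli BL21(DE3) carrying pTARA (T7 RNA polymerase under PBAD) and pRKT42 (four-repeat tau) grown at 37 °C in M9 with 0.5% glucose, antibiotics and 250 μM ThS to OD600 0.6. […] ThS fluorescence ex 430/em 485 nm, normalized to tau-expressing cells (100%) and non-expressing cells (0%); OD600 checked for growth.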
Target sequence in this assay (P10636 whole entry): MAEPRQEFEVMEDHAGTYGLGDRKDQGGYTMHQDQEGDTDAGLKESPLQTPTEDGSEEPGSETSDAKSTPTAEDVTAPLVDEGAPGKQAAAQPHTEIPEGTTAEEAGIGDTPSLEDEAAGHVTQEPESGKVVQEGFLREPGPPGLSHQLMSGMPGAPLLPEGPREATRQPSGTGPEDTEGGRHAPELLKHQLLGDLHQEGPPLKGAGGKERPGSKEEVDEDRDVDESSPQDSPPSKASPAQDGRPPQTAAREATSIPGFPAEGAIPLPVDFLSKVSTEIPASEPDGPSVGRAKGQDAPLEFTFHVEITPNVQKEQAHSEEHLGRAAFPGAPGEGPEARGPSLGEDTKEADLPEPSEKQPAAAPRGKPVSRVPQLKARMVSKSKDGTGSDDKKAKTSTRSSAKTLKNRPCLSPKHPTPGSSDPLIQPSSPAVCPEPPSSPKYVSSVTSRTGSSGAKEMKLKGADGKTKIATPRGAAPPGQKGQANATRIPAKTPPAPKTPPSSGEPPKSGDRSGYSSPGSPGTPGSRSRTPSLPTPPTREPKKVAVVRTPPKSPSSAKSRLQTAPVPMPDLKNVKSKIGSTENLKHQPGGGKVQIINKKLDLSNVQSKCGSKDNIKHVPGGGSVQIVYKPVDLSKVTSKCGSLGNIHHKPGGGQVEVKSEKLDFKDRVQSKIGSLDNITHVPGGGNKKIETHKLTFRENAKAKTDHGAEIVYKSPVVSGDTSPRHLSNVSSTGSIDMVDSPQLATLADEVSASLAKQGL

[4] = target: T1, Amyloid-beta precursor protein; assay: Inhibition of amyloid beta 40 peptide (unknown origin) aggregation at 100 uM incubated for 2 hr by ThT fluorescence based spectrofluorimetric analysis relative to control; summary of the method: as §1
[5] = target: T2, Microtubule-associated protein tau; assay: Inhibition of tau (unknown origin) aggregation expressed in Escherichia coli BL21 (DE3) at 10 uM relative to control; summary of the method: as §2
Target sequence in this assay (P10636 whole entry): as above

[6] = Cytotoxicity against mouse brain Primary embryonic cortical cell assessed as cell death at 2.5 uM incubated for 1 hr by propidium iodide dye based spectrofluorometric analysis relative to control; format: toxicity
Summary of the method: (§3)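 Primary cortical cultures from E16.5 mouse embryo brains, trypsinized, plated on poly-D-lysine, grown in Neurobasal with glutamine, glucose, 5% horse serum and B27; compounds added at 4 DIV. Propidium iodide 30 μM; baseline F1 read 1 h after PI; ex 530/em 645 nm. Fmax after digitonin permeabilization. % death = 100×(Fn−F1)/(Fmax−F1); mean of three independent experiments.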

[7] = Cytotoxicity against mouse brain Primary embryonic cortical cell assessed as cell death at 2.5 uM incubated for 2 hrs by propidium iodide dye based spectrofluorometric analysis relative to control; format: toxicity; summary of the method: as §3
[8] = Cytotoxicity against mouse brain Primary embryonic cortical cell assessed as cell death at 2.5 uM incubated for 3 hrs by propidium iodide dye based spectrofluorometric analysis relative to control; format: toxicity; summary of the method: as §3
[9] = Cytotoxicity against mouse brain Primary embryonic cortical cell assessed as cell death at 2.5 uM incubated for 4 hrs by propidium iodide dye based spectrofluorometric analysis relative to control; format: toxicity; summary of the method: as §3
[10] = Cytotoxicity against mouse brain Primary embryonic cortical cell assessed as cell death at 2.5 uM incubated for 5 hrs by propidium iodide dye based spectrofluorometric analysis relative to control; format: toxicity; summary of the method: as §3
[11] = Cytotoxicity against mouse brain Primary embryonic cortical cell assessed as cell death at 2.5 uM incubated for 6 hrs by propidium iodide dye based spectrofluorometric analysis relative to control; format: toxicity; summary of the method: as §3
[12] = Cytotoxicity against mouse brain Primary embryonic cortical cell assessed as cell death at 2.5 uM incubated for 24 hrs by propidium iodide dye based spectrofluorometric analysis relative to control; format: toxicity; summary of the method: as §3
[13] = Cytotoxicity against mouse brain Primary embryonic cortical cell assessed as cell death at 2.5 uM incubated for 48 hrs by propidium iodide dye based spectrofluorometric analysis relative to control; format: toxicity; summary of the method: as §3
[14] = Cytotoxicity against mouse brain Primary embryonic cortical cell assessed as cell death at 2.5 uM incubated for 72 hrs by propidium iodide dye based spectrofluorometric analysis relative to control; format: toxicity; summary of the method: as §3
[15] = Cytotoxicity against mouse brain Primary embryonic cortical cell assessed as cell death at 5 uM incubated for 1 hr by propidium iodide dye based spectrofluorometric analysis relative to control; format: toxicity; summary of the method: as §3
[16] = Cytotoxicity against mouse brain Primary embryonic cortical cell assessed as cell death at 5 uM incubated for 2 hrs by propidium iodide dye based spectrofluorometric analysis relative to control; format: toxicity; summary of the method: as §3
[17] = Cytotoxicity against mouse brain Primary embryonic cortical cell assessed as cell death at 5 uM incubated for 3 hrs by propidium iodide dye based spectrofluorometric analysis relative to control; format: toxicity; summary of the method: as §3
[18] = Cytotoxicity against mouse brain Primary embryonic cortical cell assessed as cell death at 5 uM incubated for 4 hrs by propidium iodide dye based spectrofluorometric analysis relative to control; format: toxicity; summary of the method: as §3
[19] = Cytotoxicity against mouse brain Primary embryonic cortical cell assessed as cell death at 5 uM incubated for 5 hrs by propidium iodide dye based spectrofluorometric analysis relative to control; format: toxicity; summary of the method: as §3
[20] = Cytotoxicity against mouse brain Primary embryonic cortical cell assessed as cell death at 5 uM incubated for 6 hrs by propidium iodide dye based spectrofluorometric analysis relative to control; format: toxicity; summary of the method: as §3
[21] = Cytotoxicity against mouse brain Primary embryonic cortical cell assessed as cell death at 5 uM incubated for 24 hrs by propidium iodide dye based spectrofluorometric analysis relative to control; format: toxicity; summary of the method: as §3
[22] = Cytotoxicity against mouse brain Primary embryonic cortical cell assessed as cell death at 5 uM incubated for 48 hrs by propidium iodide dye based spectrofluorometric analysis relative to control; format: toxicity; summary of the method: as §3
[23] = Cytotoxicity against mouse brain Primary embryonic cortical cell assessed as cell death at 5 uM incubated for 72 hrs by propidium iodide dye based spectrofluorometric analysis relative to control; format: toxicity; summary of the method: as §3
[24] = Cytotoxicity against mouse brain Primary embryonic cortical cell assessed as cell death at 10 uM incubated for 1 hr by propidium iodide dye based spectrofluorometric analysis relative to control; format: toxicity; summary of the method: as §3
[25] = Cytotoxicity against mouse brain Primary embryonic cortical cell assessed as cell death at 10 uM incubated for 2 hrs by propidium iodide dye based spectrofluorometric analysis relative to control; format: toxicity; summary of the method: as §3
[26] = Cytotoxicity against mouse brain Primary embryonic cortical cell assessed as cell death at 10 uM incubated for 3 hrs by propidium iodide dye based spectrofluorometric analysis relative to control; format: toxicity; summary of the method: as §3
[27] = Cytotoxicity against mouse brain Primary embryonic cortical cell assessed as cell death at 10 uM incubated for 4 hrs by propidium iodide dye based spectrofluorometric analysis relative to control; format: toxicity; summary of the method: as §3
[28] = Cytotoxicity against mouse brain Primary embryonic cortical cell assessed as cell death at 10 uM incubated for 5 hrs by propidium iodide dye based spectrofluorometric analysis relative to control; format: toxicity; summary of the method: as §3
[29] = Cytotoxicity against mouse brain Primary embryonic cortical cell assessed as cell death at 10 uM incubated for 6 hrs by propidium iodide dye based spectrofluorometric analysis relative to control; format: toxicity; summary of the method: as §3
[30] = Cytotoxicity against mouse brain Primary embryonic cortical cell assessed as cell death at 10 uM incubated for 24 hrs by propidium iodide dye based spectrofluorometric analysis relative to control; format: toxicity; summary of the method: as §3
[31] = Cytotoxicity against mouse brain Primary embryonic cortical cell assessed as cell death at 10 uM incubated for 48 hrs by propidium iodide dye based spectrofluorometric analysis relative to control; format: toxicity; summary of the method: as §3
[32] = Cytotoxicity against mouse brain Primary embryonic cortical cell assessed as cell death at 10 uM incubated for 72 hrs by propidium iodide dye based spectrofluorometric analysis relative to control; format: toxicity; summary of the method: as §3
[33] = Cytotoxicity against mouse brain Primary embryonic cortical cell assessed as cell death at 30 uM incubated for 1 hr by propidium iodide dye based spectrofluorometric analysis relative to control; format: toxicity; summary of the method: as §3
[34] = Cytotoxicity against mouse brain Primary embryonic cortical cell assessed as cell death at 30 uM incubated for 2 hrs by propidium iodide dye based spectrofluorometric analysis relative to control; format: toxicity; summary of the method: as §3
[35] = Cytotoxicity against mouse brain Primary embryonic cortical cell assessed as cell death at 30 uM incubated for 3 hrs by propidium iodide dye based spectrofluorometric analysis relative to control; format: toxicity; summary of the method: as §3
[36] = Cytotoxicity against mouse brain Primary embryonic cortical cell assessed as cell death at 30 uM incubated for 4 hrs by propidium iodide dye based spectrofluorometric analysis relative to control; format: toxicity; summary of the method: as §3
[37] = Cytotoxicity against mouse brain Primary embryonic cortical cell assessed as cell death at 30 uM incubated for 5 hrs by propidium iodide dye based spectrofluorometric analysis relative to control; format: toxicity; summary of the method: as §3
[38] = Cytotoxicity against mouse brain Primary embryonic cortical cell assessed as cell death at 30 uM incubated for 6 hrs by propidium iodide dye based spectrofluorometric analysis relative to control; format: toxicity; summary of the method: as §3
[39] = Cytotoxicity against mouse brain Primary embryonic cortical cell assessed as cell death at 30 uM incubated for 24 hrs by propidium iodide dye based spectrofluorometric analysis relative to control; format: toxicity; summary of the method: as §3
[40] = Cytotoxicity against mouse brain Primary embryonic cortical cell assessed as cell death at 30 uM incubated for 48 hrs by propidium iodide dye based spectrofluorometric analysis relative to control; format: toxicity; summary of the method: as §3
[41] = Cytotoxicity against mouse brain Primary embryonic cortical cell assessed as cell death at 30 uM incubated for 72 hrs by propidium iodide dye based spectrofluorometric analysis relative to control; format: toxicity; summary of the method: as §3
[42] = Cytotoxicity against human SH-SY5Y cells incubated for 24 hrs by MTT assay; format: toxicity, cell-based
[43] = Cytotoxicity against rat Primary cerebellar granule neuron assessed as cell viability at 10 uM relative to control; format: toxicity, cell-based, Cerebellar granule neurone; settings: primary cerebellar granule neurons, read-out: Activity
[44] = target: T2, Microtubule-associated protein tau; assay: Inhibition of PHF6 peptide (unknown origin) aggregation at 10 uM measured after 3 hrs by thioflavin T fluorescence based fluorimetric analysis relative to control
Target sequence in this assay (P10636 whole entry, looked up): as the sequence (P10636 whole entry) above

T1 sequence (P05067 whole entry): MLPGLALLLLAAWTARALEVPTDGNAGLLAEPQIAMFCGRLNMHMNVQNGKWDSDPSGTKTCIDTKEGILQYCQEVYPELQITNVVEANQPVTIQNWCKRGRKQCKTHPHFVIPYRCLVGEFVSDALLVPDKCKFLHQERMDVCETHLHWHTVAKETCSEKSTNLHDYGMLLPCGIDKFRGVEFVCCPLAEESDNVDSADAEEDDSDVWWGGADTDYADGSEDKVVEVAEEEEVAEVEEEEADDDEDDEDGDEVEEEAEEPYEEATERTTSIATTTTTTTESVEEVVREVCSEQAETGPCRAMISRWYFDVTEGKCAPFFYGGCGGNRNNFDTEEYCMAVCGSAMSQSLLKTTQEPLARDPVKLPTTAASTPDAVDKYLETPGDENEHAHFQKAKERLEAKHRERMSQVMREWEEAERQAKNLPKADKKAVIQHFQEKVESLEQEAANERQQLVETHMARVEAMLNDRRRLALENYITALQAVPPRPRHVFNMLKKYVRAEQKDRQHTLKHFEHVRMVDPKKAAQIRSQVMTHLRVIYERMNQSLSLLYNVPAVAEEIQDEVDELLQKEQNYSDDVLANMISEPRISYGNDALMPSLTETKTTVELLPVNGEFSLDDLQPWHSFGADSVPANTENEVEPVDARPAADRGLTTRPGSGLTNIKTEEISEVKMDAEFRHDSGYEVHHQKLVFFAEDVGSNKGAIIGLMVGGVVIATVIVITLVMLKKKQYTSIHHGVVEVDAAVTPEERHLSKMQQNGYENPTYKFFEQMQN

Row | SMILES | IC50 [1] [µM] | IC50 [2] [µM] | IC50 [3] [µM] | Activity [6] [%] | Activity [7] [%] | Activity [8] [%] | Activity [9] [%] | Activity [10] [%] | Activity [11] [%] | Activity [12] [%] | Activity [13] [%] | Activity [14] [%] | Activity [15] [%] | Activity [16] [%] | Activity [17] [%] | Activity [18] [%] | Activity [19] [%] | Activity [20] [%] | Activity [21] [%] | Activity [22] [%] | also measured
1 | Cc1ccc(NC[C@@H]2CCCN3CCCC[C@H]23)c2c(=O)c3ccccc3sc12 | 28 | 12.4 |  |  |  |  |  |  |  |  |  |  |  |  |  |  |  |  |  |  | 
2 | CCN(CC)CCCNc1ccc(C)c2oc3ccccc3c(=O)c12 |  |  | 16 |  |  |  |  |  |  |  |  |  |  |  |  |  |  |  |  |  | inhibition [4]: 55%
3 | CCN(CC)CCNc1ccc(C)c2sc3ccccc3c(=O)c12 [LUCANTHONE] | 24 | 12.4 | 10.9 |  |  |  |  |  |  |  |  |  |  |  |  |  |  |  |  |  | 
4 | O=c1c2ccccc2sc2c([N+](=O)[O-])ccc(NCCC[C@@H]3CCCN4CCCC[C@H]34)c12 | 13 |  |  | 0.3 | 3.1 | 3.7 | 4.7 | 5.2 | 5.2 | 85.5 | 83.3 | 79.6 | 1.6 | 2.9 | 5 | 4.3 | 6.6 | 5.7 | 77 | 72.4 | inhibition [5]: 22%; Activity [23]: 79.4%; Activity [24]: -3.1%; Activity [25]: 1.7%; Activity [26]: 6.4%; Activity [27]: 16.2%; Activity [28]: 31%; Activity [29]: 35.9%; Activity [30]: 86.1%; Activity [31]: 79.1%; Activity [32]: 74.8%; Activity [33]: 11.6%; Activity [34]: 19.1%; Activity [35]: 29.7%; Activity [36]: 42%; Activity [37]: 51%; Activity [38]: 54.3%; Activity [39]: 82.1%; Activity [40]: 82.9%; Activity [41]: 80.8%
5 | Cc1ccc(NCC[C@@H]2CCCN3CCCC[C@H]23)c2c(=O)c3ccccc3sc12 |  | 12.4 | 46 |  |  |  |  |  |  |  |  |  |  |  |  |  |  |  |  |  | IC50 at 24 h [42]: 7.22 µM; viability at 10 µM [43]: 78%; inhibition [44]: > 80%
6 | COc1ccc2sc3c(C)ccc(NCCC[C@@H]4CCCN5CCCC[C@H]45)c3c(=O)c2c1 | 2.5 |  | 5.9 | -0.1 | 1.6 | 1.8 | 2.2 | 1.9 | 2 | 8.9 | 18.4 | 33.6 | 1 | 3.4 | 1.8 | 3.3 | 4.4 | 5.7 | 17.8 | 27.8 | Activity [23]: 37.6%; Activity [24]: 4.2%; Activity [25]: 5.8%; Activity [26]: 4.9%; Activity [27]: 5.3%; Activity [28]: 6.1%; Activity [29]: 4%; Activity [30]: 19.6%; Activity [31]: 27.4%; Activity [32]: 42.1%; Activity [33]: 3.8%; Activity [34]: 5.7%; Activity [35]: 7.1%; Activity [36]: 9.5%; Activity [37]: 9.3%; Activity [38]: 10.7%; Activity [39]: 48.6%; Activity [40]: 52.4%; Activity [41]: 54.3%

Source: ChEMBL document CHEMBL5335771, “Thioxanthenone-based derivatives as multitarget therapeutic leads for Alzheimer's disease” (Eur J Med Chem, 2023)
